Reference: article PMC10139733 (Journal of drug delivery science and technology, 2023)
Counter-ions that a name gives are not always drawn.

Columns and labels:
Caco-2 cells monolayer = assay: In vitro transport across the Caco-2 cells monolayer; format: in vitro ADME; conditions: 80 μg/mL equivalent drug, up to 240 min
Outline: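 Caco-2 cells in RPMI with 10% FBS and 1% penicillin/streptomycin (37 °C, 5% CO2) seeded at 10 × 10⁴ cells/insert on Geltrex-coated 0.3 μm polycarbonate inserts, fed every 2 days for 21 days. Only monolayers with TEER > 300 Ω·cm² were used. Test compound was dispersed in medium and applied apically. Basolateral samples at 30–240 min were replaced with warm medium. Three inserts per time point; HPLC.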

[1] = Screening solubility of sorafenib in oils, surfactants and cosolvents; format: physicochemical; conditions: 37 °C, thermodynamic from solid

- Penetration of sorafenib across the monolayer, apical to basolateral (Caco-2 cells monolayer): absolutely no penetration
- solubility at 24 h ([1]; capmul MCM (oil), oil or lipid): 5160 ± 800 µg/mL
- solubility at 24 h ([1]; captex 355 (oil), oil or lipid): 42.8 ± 7.6 µg/mL
- solubility at 24 h ([1]; carpyol 90 (oil), oil or lipid): 279 ± 6.5 µg/mL
- solubility at 24 h ([1]; corn oil, oil or lipid): 53 ± 13.7 µg/mL
- solubility at 24 h ([1]; ethanol (cosolvent), organic solvent or mixture): 5800 ± 800 µg/mL
- solubility at 24 h ([1]; isopropyl myristate (oil), oil or lipid): 37.9 ± 7.2 µg/mL
- solubility at 24 h ([1]; labrafil M 1944 CS (oil), oil or lipid): 350 ± 50 µg/mL
- solubility at 24 h ([1]; labrafil M 2125 CS (oil), oil or lipid): 279 ± 44.9 µg/mL
- solubility at 24 h ([1]; lauroglycol (oil), oil or lipid): 298 ± 184 µg/mL
- solubility at 24 h ([1]; mineral oil, oil or lipid): 47.6 ± 25.2 µg/mL
- solubility at 24 h ([1]; olive oil, oil or lipid): 35 ± 0.6 µg/mL
- solubility at 24 h ([1]; peceol (oil), oil or lipid): 900 ± 500 µg/mL
- solubility at 24 h ([1]; soybean oil, oil or lipid): 64 ± 49.3 µg/mL
- solubility at 24 h ([1]; triacetin (oil), oil or lipid): 113 ± 62.5 µg/mL
Compound: CNC(=O)c1cc(Oc2ccc(NC(=O)Nc3ccc(Cl)c(C(F)(F)F)c3)cc2)ccn1 [sorafenib, Sorafenib tosylate]
